Assay results published in PubChem BioAssay.
Activity calls are given as the source filed them.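 Rule for the calls, unless noted: active = NADPH fluorescence slope more negative than the mean of all samples by about 3 SD, 99.7% confidence; inactive = the rest.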

How the values were obtained:
[1] = inhibitors of TNFa-induced NFkB p65 translocation, primary screen, imaging, HUVEC, MLSMR starter and 10KST1 sets (AID 438;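 active = inhibition above 20% together with a positive visual image hit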;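 note: compound added about 3h40 before a 20 min TNFalpha stimulation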;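 for inhibition: signal is the nuclear over cytoplasmic p65 intensity ratio per well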); conditions: HUVEC TNFa-induced p65 nuclear translocation; cell count: measured here: nuclei count (cytotoxicity indicator), at 2.08 µM; inhibition: at 2 µM, stronger effect = higher value, 0% TNFa-plus-vehicle, 100% no-TNFa wells
[2] = inhibitors of mutant huntingtin aggregation, primary screen, imaging, exon1htt(103Q)mCFP cells, high-content imaging (AID 483;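 active = visual image review flags a hit and inhibition of aggregation exceeds 20%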;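 note: compound exposure lasted 3 days before fixation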;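 for nuclei count: percent of the per-plate median nuclei count of sample wells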); conditions: exon1htt(103Q)mCFP cell line, aggregate imaging, at 2 µM; inhibition of aggregation: stronger effect = higher value; nuclei count: measured here: cell count, toxicity
[3] = inhibitors of E-selectin induction by TNFa, primary screen, imaging, HUVEC, immunofluorescence, MLSMR starter and 10KST1 sets (AID 487;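 active = visually confirmed hit in the image check and inhibition above 20%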;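 for inhibition: signal is fraction of cell area covered by stained E-selectin grains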;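 for nuclei count: 100% = median nuclei count of all wells on the same plate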); conditions: HUVEC TNFalpha-induced E-selectin immunofluorescence imaging, at 2 µM; inhibition: stronger effect = higher value; nuclei count: measured here: cell number, toxicity
[4] = biological target: Voltage-gated potassium channel subunit beta-2 (Rattus norvegicus) (UniProt P62483); assay: KvBeta enzyme negative modulators, primary screen, biochemical, NADPH fluorescence (AID 622;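 active = fluorescence slope higher than the sample average by over 3 SD, cut at about -0.22 in these data, passing the limit was not always enough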;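 note: slope of raw intensity against log time taken from 70 to 1610 s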); conditions: recombinant KvBeta, 4-cyanobenzaldehyde reduction, at 10 µM, stronger effect = higher value
[5] = biological target: Voltage-gated potassium channel subunit beta-2 (Rattus norvegicus) (UniProt P62483); assay: KvBeta positive modulators, primary screen, biochemical, NADPH fluorescence (AID 623); conditions: Recombinant KvBeta, NADPH fluorescence decrease slope, 10 min; at 10 µM; stronger effect = lower value;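 note: fluorescence intensity change per second fitted from 20 to 320 s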
[6] = biological target: Muscarinic acetylcholine receptor M4 (Homo sapiens) (UniProt P08173); assay: compounds altering M4/GIRK thallium flux, either direction, primary screen, M4 allosteric agonist project, cell-based, HEK293 M4/GIRK, BTC-AM (AID 625;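 active = fluorescence slope after compound addition differing from the mean of all tested samples at 99.7% confidence, mostly higher but some lower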;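 note: thallium influx through GIRK channels coupled to M4 in HEK293 cells with BTC-AM dye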); conditions: at 10 µM, actives lie on both sides
How it was run: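 Material: HEK293 cells with M4 receptor and GIRK channels; Times: cells overnight at 37 °C, BTC-AM loading 1 h, reads 2 min total; Technique: kinetic BTC-AM fluorescence sampled at 1 Hz, 10 s pre-addition baseline; Read-out basis: slope over 15–24 s of trace normalized to starting intensity; Controls: carbachol positive, DMSO negative.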

[7] = inhibitors of Sendai virus-induced IRF3 signaling, primary screen, TLR/RLR signaling modifier project, cell-based, Sendai virus stimulus, luciferase, 10K MLSCN set (AID 602276;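 active = inhibition at or above 50% at 10 µM; inactive = inhibition below 50%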;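 note: firefly luciferase from ISG56 promoter only with Renilla not read in this screen; 0% = Sendai virus plus DMSO and 100% = medium plus DMSO without virus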); conditions: HEK293 RL24 IRF3 luciferase reporter, at 10 µM, stronger effect = higher value
[8] = inhibitors of poly I:C-induced TLR3 signaling, primary screen, cell-based, poly I:C stimulus, luciferase, 10K MLSCN set (AID 602277;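 active = inhibition of the reporter signal at or above 50%; inactive = inhibition below 50%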); conditions: HEK293-TLR3 RL24 IRF3 luciferase reporter, at 10 µM, stronger effect = higher value

Voltage-gated potassium channel subunit beta-2 (Rattus norvegicus), sequence (P62483 whole entry, looked up): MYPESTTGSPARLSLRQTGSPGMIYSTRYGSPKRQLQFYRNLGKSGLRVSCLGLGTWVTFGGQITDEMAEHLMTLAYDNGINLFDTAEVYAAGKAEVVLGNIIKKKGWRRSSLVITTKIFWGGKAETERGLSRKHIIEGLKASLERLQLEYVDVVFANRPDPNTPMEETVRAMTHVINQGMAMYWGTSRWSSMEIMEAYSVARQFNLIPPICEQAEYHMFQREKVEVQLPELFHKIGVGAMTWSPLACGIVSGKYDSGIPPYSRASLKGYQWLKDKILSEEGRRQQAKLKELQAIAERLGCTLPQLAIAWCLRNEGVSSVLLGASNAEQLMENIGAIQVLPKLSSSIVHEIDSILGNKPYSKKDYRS
Muscarinic acetylcholine receptor M4 (Homo sapiens), sequence (P08173 whole entry, looked up): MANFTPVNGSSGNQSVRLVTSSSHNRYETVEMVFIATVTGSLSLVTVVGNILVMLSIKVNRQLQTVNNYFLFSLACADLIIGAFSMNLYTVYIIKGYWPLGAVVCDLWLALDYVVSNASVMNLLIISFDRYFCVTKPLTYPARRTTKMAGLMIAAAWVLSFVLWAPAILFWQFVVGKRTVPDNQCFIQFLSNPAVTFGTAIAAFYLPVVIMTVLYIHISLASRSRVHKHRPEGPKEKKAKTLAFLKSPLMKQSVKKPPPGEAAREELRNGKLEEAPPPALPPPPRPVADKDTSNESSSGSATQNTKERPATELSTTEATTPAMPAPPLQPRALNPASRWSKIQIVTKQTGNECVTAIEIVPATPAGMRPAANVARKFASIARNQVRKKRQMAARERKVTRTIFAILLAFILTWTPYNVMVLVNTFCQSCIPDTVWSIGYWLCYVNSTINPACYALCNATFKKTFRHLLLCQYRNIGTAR

Compound | cell count [1] | inhibition [1] | inhibition of aggregation [2] | nuclei count [2] | inhibition [3] | nuclei count [3] | fluorescence slope [4] | NADPH fluorescence slope [5] | fluorescence slope [6] | inhibition [7] | inhibition [8]
COC(=O)CCc1c(C)c(C#N)c2nc3ccccc3n2c1N1CCCC1 | 490 | -2.7% (inactive) | 9.1% (inactive) | 103% | -103% (inactive) | 159% | -0.0763 (active) | -4e-06 (inactive) | 0.00578 (inactive) | 15% (inactive) | -5.51% (inactive)
COC(=O)c1ccccc1NC(=O)C1CCCCC1C(=O)O (stereo not drawn) | 266 | 2.8% (inactive) | 15.8% (inactive) | 98.8% | -39.2% (inactive) | 85.6% | -0.556 (inactive) | -2.1e-05 (inactive) | 0.00471 (inactive) | 12.8% (inactive) | 11.6% (inactive)
Cc1cc(C)n2nc(S(=O)(=O)N(C)Cc3ccccc3)nc2n1 | 560 | -10.1% (inactive) | -1.6% (inactive) | 110% | -35.3% (inactive) | 116% | -0.313 (inactive) | -3.3e-05 (inactive) | 0.00664 (inactive) | -4.55% (inactive) | 8.01% (inactive)
C[C@H](NC(=O)Nc1cccc(C(F)(F)F)c1)C(=O)O | 759 | 0.4% (inactive) | 14.4% (inactive) | 98% | -1.7% (inactive) | 92.5% | -0.547 (inactive) | 1.5e-05 (inactive) | 0.00427 (inactive) | 27.2% (inactive) | 22.6% (inactive)
COc1ccccc1-c1nc(C#N)c(N2CCN(c3ccccc3)CC2)o1 | 730 | -10.2% (inactive) | 17% (inactive) | 119% | -96.9% (inactive) | 93.4% | -0.495 (inactive) | 1.8e-05 (inactive) | 0.00604 (inactive) | 15.8% (inactive) | 12% (inactive)
Cc1noc(NS(=O)(=O)c2ccc(NC(=O)CCC3CCCC3)cc2)c1C | 472 | 2.1% (inactive) | -12.2% (inactive) | 83.5% | -147% (inactive) | 115% | -0.557 (inactive) | -1.2e-05 (inactive) | 0.00725 (inactive) | 19.6% (inactive) | 11.2% (inactive)
C=CS(=O)(=O)c1ccc(Oc2ccc(S(=O)(=O)C=C)cc2)cc1 | 378 | 70.2% (active) | -3.2% (inactive) | 80.8% | 104% (active) | 121% | -0.5 (inactive) | -2.6e-05 (inactive) | 0.00487 (inactive) | 14.1% (inactive) | 98.2% (active)
N#CC1=C(N)SC(N)=C(C#N)C1CCc1ccccc1 | 300 | -3.2% (inactive) | -16.8% (inactive) | 83% | -171% (inactive) | 104% | -0.543 (inactive) | -2e-06 (inactive) | 0.00612 (inactive) | 18% (inactive) | 26.3% (inactive)
O=C(NCc1ccccn1)Nc1ccc2c(c1)OCO2 | 415 | -12.8% (inactive) | -6.8% (inactive) | 100% | 3.1% (inactive) | 92.3% | -0.459 (inactive) | -1.3e-06 (inactive) | 0.00592 (inactive) | 10.3% (inactive) | 99.1% (active)
COC(=O)c1ccc2ncccc2c1 | 378 | 2.6% (inactive) | 9.1% (inactive) | 106% | -10.4% (inactive) | 95.7% | -0.536 (inactive) | -8.5e-05 (inactive) | 0.00451 (inactive) | -15.2% (inactive) | -24.8% (inactive)
Cc1cc(=O)oc2ccc(OCC(=O)N3CCC(C)CC3)cc12 | 400 | -3.9% (inactive) | -30.5% (inactive) | 103% | -41.1% (inactive) | 104% | -0.567 (inactive) | -4.1e-05 (inactive) | 0.00366 (inactive) | 17.3% (inactive) | 8.48% (inactive)
O=C(CCN1CCN(C(=O)c2ccco2)CC1)Nc1ccc(F)cc1 | 356 | -2.6% (inactive) | -11.1% (inactive) | 87.1% | -78.7% (inactive) | 108% | -0.459 (inactive) | 0.000122 (inactive) | 0.00658 (inactive) | 11.5% (inactive) | 20.2% (inactive)
O=C(CN1C(=O)CCSc2ccccc21)Nc1ccc(F)cc1 | 312 | 0.7% (inactive) | -6% (inactive) | 100% | -8.3% (inactive) | 110% | -0.473 (inactive) | 4.1e-05 (inactive) | 0.00664 (inactive) | -6.29% (inactive) | 2.08% (inactive)
CCCCN(CCCC)C(=O)CN(C)S(=O)(=O)c1ccc2c(c1)n(C)c(=O)c(=O)n2C | 354 | -5.1% (inactive) | -10.5% (inactive) | 88.3% | -75.3% (inactive) | 121% | -0.466 (inactive) | -4.4e-06 (inactive) | 0.00642 (inactive) | 11.1% (inactive) | 22.5% (inactive)
CCOc1ccccc1-c1nc(-c2ccc(NC(=O)Cc3ccccc3OC)cc2)no1 | 484 | -5% (inactive) | -2.4% (inactive) | 87.4% | -54.6% (inactive) | 111% | -0.527 (inactive) | -3.1e-05 (inactive) | 0.0078 (inactive) | -18.2% (inactive) | -34.8% (inactive)
CCOC(=O)c1cc2sccc2n1CC(=O)Nc1ccc2c(c1)OCCO2 | 513 | -14.9% (inactive) | -25.9% (inactive) | 108% | 12.2% (inactive) | 117% | -0.61 (inactive) | 4.2e-06 (inactive) | 0.00667 (inactive) | -5.94% (inactive) | -4.31% (inactive)
Oc1c(Cl)cc(Cl)c2c1NCCC2 | 313 | 0.4% (inactive) | -13.1% (inactive) | 100% | -47.5% (inactive) | 91.9% | -0.466 (inactive) | -3e-05 (inactive) | 0.00523 (inactive) | 11.2% (inactive) | 31.8% (inactive)
CCS(=O)(=O)c1ccc(S(=O)(=O)CC)s1 | 412 | -5.5% (inactive) | 25.8% (inactive) | 61.1% | 10.5% (inactive) | 82.3% | -0.584 (inactive) | -4.4e-05 (inactive) | 0.00846 (inactive) | 6.99% (inactive) | 17.4% (inactive)
COc1ccc(N2CCN(C(c3cccs3)C(C)NC(=O)c3ccco3)CC2)cc1 (stereo not drawn) | 467 | 5.5% (inactive) | -7.1% (inactive) | 83.9% | 11.8% (inactive) | 101% | -0.368 (inactive) | -7.2e-05 (inactive) | 0.00502 (inactive) | 8.09% (inactive) | 22.4% (inactive)
O=C(Cn1c(=O)n(Cc2ccc3c(c2)OCO3)c(=O)c2ccccc21)N1CCCc2ccccc21 | 680 | -6.8% (inactive) | -11.1% (inactive) | 87.9% | -22.2% (inactive) | 109% | -0.595 (inactive) | -6.4e-06 (inactive) | 0.00433 (inactive) | 21.3% (inactive) | 26.4% (inactive)
O=C(Nc1cccc(F)c1)c1ccc2c(c1)OCO2 | 246 | -2.1% (inactive) | 31.8% (inactive) | 83.5% | 80.7% (active) | 85% | -0.597 (inactive) | 1.2e-05 (inactive) | 0.00384 (inactive) | -56.2% (inactive) | -121% (inactive)
COc1ccc(-c2cc(C(=O)N3CCN(Cc4ccccc4)CC3)no2)cc1OC | 463 | -23% (inactive) | -5.8% (inactive) | 106% | -36% (inactive) | 112% | -0.318 (inactive) | -6.6e-05 (inactive) | 0.00627 (inactive) | 8.32% (inactive) | 12.9% (inactive)
Cc1ccc(-n2ncc3c(=O)n(CC(=O)NC4CCCCC4)cnc32)cc1C | 281 | -0.3% (inactive) | 4.3% (inactive) | 96.7% | -3.3% (inactive) | 106% | -0.575 (inactive) | 2.2e-05 (inactive) | 0.00615 (inactive) | 13.5% (inactive) | 15.1% (inactive)
CCOC(=O)Nc1ccc2c(c1)N(C(=O)CN(CC)CC)c1ccccc1C=C2 | 389 | 3.3% (inactive) | -9.7% (inactive) | 108% | -96.2% (inactive) | 119% | -0.577 (inactive) | -0.000132 (inactive) | 0.00312 (inactive) | 18.3% (inactive) | 26.3% (inactive)
CCOc1cc(N2CCOCC2)c(OCC)cc1NC(=O)COC(=O)CCc1c[nH]c2ccccc12 | 300 | -5.2% (inactive) | 7.9% (inactive) | 105% | -28% (inactive) | 109% | -0.273 (inactive) | -1.5e-05 (inactive) | 0.00571 (inactive) | 2.83% (inactive) | 20.2% (inactive)
N#Cc1nc(-c2ccc(Cl)cc2)oc1NCCc1ccccn1 | 238 | 18.4% (inactive) | -7.2% (inactive) | 107% | -40.5% (inactive) | 97.9% | -0.59 (inactive) | -2.8e-06 (inactive) | 0.00656 (inactive) | 24.4% (inactive) | -35% (inactive)
COc1ccc(CN2CC(C(=O)NCCCOC(C)C)CC2=O)cc1 (stereo not drawn) | 766 | -12.7% (inactive) | -17.1% (inactive) | 102% | -63.4% (inactive) | 122% | -0.522 (inactive) | -6.3e-05 (inactive) | 0.00604 (inactive) | -10% (inactive) | -6.2% (inactive)
O=c1ccn(Cc2ccccc2Cl)cc1 | 440 | 3% (inactive) | 1.3% (inactive) | 102% | 0.1% (inactive) | 131% | -0.426 (inactive) | -4e-05 (inactive) | 0.00507 (inactive) | 15.6% (inactive) | 14.2% (inactive)
